# The sample as a whole holds a higher share of hits than the screen did.
# Insulin prom act: TRM-6 insulin promoter activation; AID 1296; TRM-6 cells, insulin promoter eGFP reporter, imaging; plate-scaled: unstimulated 0, stimulated control 100; activation, % at 2 µM; 130,000 tested, 0.81% active;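 active means activation at 2 µM above a set limit, confirmed on inspection of the cell images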;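 further: share of cells whose green reporter signal exceeds an intensity cutoff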
#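 System: human fetal islet-derived TRM-6 cells with tamoxifen-inducible insulin promoter–eGFP reporter; input: seeding density of 1,000 cells per well; buffer or medium: Low-glucose (5.5 mM) medium with tamoxifen; incubation: compound exposure 48 h, 37 °C; measured by: high-content imaging of fixed cells with Hoechst nuclear stain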
# Numbers stand for hits; . = inactive.
SMILES,Insulin prom act
COc1cccc(NC(=O)CSc2nnc(-c3ccoc3C)n2CC2CCCO2)c1 (configuration not stated),.
O=C(NN=C(Cc1ccccc1)Cc1ccccc1)C1CC1,.
CC(C)c1nc(-c2c(N)n(C)c(=O)n(C)c2=O)sc1C(=O)C(C)(C)C,.
O=c1c2ccccc2nc2sc3ccccc3n12,.
CCCNC(=O)NC(=O)CSc1cccc(C(F)(F)F)c1,.
Cc1nn(C)c(C)c1CS(=O)(=O)c1ccccc1,.
FC(F)(F)c1cccc(NC(=S)NCC2COc3ccccc3O2)c1 (configuration not stated),.
CC(C)c1nnc(NC(=O)C2CCCN2C(=O)Nc2ccccc2[N+](=O)[O-])s1 (configuration not stated),.
CCOC(=O)N1CCC(NC(=O)c2cn(-c3ccc(OC)cc3)c(=O)c3ccccc23)CC1,.
Cc1ccccc1CS(=O)(=O)c1nnc([C@H](Cc2ccccc2)NC(=O)OC(C)(C)C)o1,.
CC1=C(C(=O)OCc2ccc(C)cc2)C(c2ccc(O)c([N+](=O)[O-])c2)NC(=O)N1 (configuration not stated),.
c1ccc2[nH]c(CN3CCOCC3)nc2c1,.
CCOC(=O)c1c(-c2ccccc2)oc2ccc(OC)cc12,.
CC1=C(C(=O)NCCN2CCN(C)CC2)C2(CCC(C)CC2)OC1=O (configuration not stated),.
COc1ccc(Cc2c(O)nc(SCC(=O)NC(C)(C)C)[nH]c2=O)cc1,.
O=C(CN1C(=O)NC2(CCCCCC2)C1=O)Nc1ccc2c(c1)CCC2,.
CCN(CCCNC(=O)C1CCN(S(=O)(=O)N2CCOCC2)CC1)c1cccc(C)c1,.
COc1cccc(-c2cc(C(=O)NCC3CCCO3)c3ccccc3n2)c1 (configuration not stated),.
CCN(CC)C(=O)C1CCCN(C(=O)Nc2ccccc2)C1 (configuration not stated),.
Cn1cnc2c1c(=O)n(CC(O)CO)c(=O)n2C (configuration not stated),.
COC(=O)c1sccc1NC(=O)Cc1ccc(Br)cc1,.
O=C(Nc1ccccc1C(=O)NCc1ccco1)NC1CCCCC1,.
CCOc1ccccc1C1NC(=O)NC(C)=C1C(=O)OC1CCCC1C (configuration not stated),.
COc1cccc(OC)c1C(=O)OCC(=O)NCC(C)C,.
CCNS(=O)(=O)c1ccc(NC(=O)c2ccccc2OCC)cc1,.
SMILES,Insulin prom act
O=C(O)CCCN1C(=O)C(=O)/C(=C(/O)c2ccccc2)C1/C=C/c1ccccc1 (configuration not stated),.
Cc1ccccc1-c1noc(-c2cccs2)n1,.
C=CCc1cc(OC)ccc1OCCOCCN1CCc2ccccc2C1,.
CCCCC(=O)Nc1ccc(C(=O)Nc2ccc3c(c2)OCO3)cc1,475
CCOc1ccc(C2N(c3cc(C)on3)C(=O)C3CCCN32)cc1OC (configuration not stated),120
Cc1cccc(OCc2nnc(NC(=O)c3cccs3)s2)c1,.
Clc1ccc(-n2ncc3c(NCC4CCCO4)ncnc32)cc1 (configuration not stated),.
CN(C)S(=O)(=O)c1cccc(C(=O)Nc2ccccc2)c1,.
COC(=O)/C=C1/N/C(=N\c2nc(C)cc(C)n2)N(c2ccccc2)C1=O,.
O=C(Nc1ccc2c(c1)OCO2)c1ccc(CN2CCOCC2)cc1,.
Cc1ccc(Oc2ccc(NC(=O)CCC(=O)OCC(=O)c3cccs3)cc2)cc1C,.
C/C(=N/Nc1ccc(C(=O)O)cc1)c1ccc(O)c(O)c1O,.
CCOc1ccccc1NC1=C(Cl)C(=O)N(c2ccc(OC)cc2)C1=O,.
CNC(=O)CNC(=O)Nc1ccc(Cl)c(Cl)c1,.
O=C(NCc1ccccc1)c1ccc(-c2ccc(F)cc2)o1,.
O=C(Nn1c(Cc2cccs2)nc2ccccc2c1=O)c1ccc(F)c(F)c1,419
COc1cc2c(cc1OC)C1=C(C#N)CC/C(=N\S(=O)(=O)c3cccc(Cl)c3)N1CC2,87
CCOC(=O)c1ccc(NC(=O)Nc2ccc3c(c2)OCCO3)cc1,.
COc1ccc(CN2CCn3ncc(C(=O)Nc4cc(C)cc(C)c4)c3C2=O)cc1,.
O=C(O)Cn1nc(C(F)(F)F)c2c1CCCC2,.
COCCNc1nc(C)c(C(C)=O)s1,.
CC(=O)c1cn(CC(=O)Nc2ccc(C)c(C)c2)c2ccccc12,533
O=C(Nc1cccc2c1CCCC2)c1cc([N+](=O)[O-])cc([N+](=O)[O-])c1,.
CC[n+]1c(/C=C/N(C)c2ccccc2)oc2ccccc21,.
CC(C)C[C@@H]1NC(=O)[C@H](CO)NC(=O)c2cc([N+](=O)[O-])cc(I)c2OCC[C@@H](C(N)=O)NC1=O,.
SMILES,Insulin prom act
COc1ccc(-[n+]2c(C)cc(/C=C3\Sc4ccccc4N3C)cc2C)cc1,400
CN(CCO)c1c2c(nc3cc(-c4cccc(F)c4)nn13)CCCC2,94.6
CCCCOc1ccc(C2C(C(=O)c3ccc(C)o3)=C(O)C(=O)N2CC2CCCO2)cc1 (configuration not stated),.
CC(C)CC(=O)Nc1ccccc1-c1nnn(CC(=O)N2CCc3ccccc3C2)n1,.
Cc1ccc(N(C(=O)CCl)C(C(=O)NC2CCCCC2)c2cccnc2)cc1C (configuration not stated),.
O=C(OCC(=O)c1c[nH]c2ccccc12)c1cc(Br)ccc1O,.
CCOc1ccc(CC(=O)Nc2ccc(-c3ccc4nnc(C)n4n3)cc2)cc1,.
COC(=O)c1[nH]c2ccccc2c1NC(=O)CN1CCN(c2cccc(OC)c2)C(C)C1 (configuration not stated),.
Cc1[nH]nc2c1C(c1cc(Br)cs1)C(C#N)=C(N)O2 (configuration not stated),.
CCOc1ccc(NC(=O)CSc2nc(-c3cccs3)cc(C(F)(F)F)n2)c([N+](=O)[O-])c1,.
O=[N+]([O-])c1ccc(-c2ccc(/C=N/Nc3nc(N4CCCCC4)nc(N4CCCCC4)n3)o2)cc1,614
COc1cccc(C(C(=O)NC2CCCC2)N(Cc2ccccc2OC)C(=O)c2ccco2)c1 (configuration not stated),.
CC(C)CNS(=O)(=O)c1ccc(CCC(=O)N2CCN(Cc3ccc4c(c3)OCO4)CC2)cc1,469
COc1ccc(-c2nc(C)sc2C)cc1,418.8
O=C(O)C1C2CCC(O2)C1C(=O)NCc1ccc(Cl)cc1 (configuration not stated),.
O=C(/C=C/c1ccco1)NC(=S)Nc1cc(C(F)(F)F)ccc1N1CCOCC1,211
CC(Cl)C(=O)Nc1ccccc1C#N (configuration not stated),.
COc1ccc(NC(=O)CSc2nc(C)cc(C(F)(F)F)n2)cc1,.
O=S1(=O)C=C(Sc2nnc(-c3ccccc3)o2)c2ccccc21,270
O=C(Nc1cc(Cl)cc(Cl)c1)c1cccc(OC(F)F)c1,.
OCCNc1c2ccccc2nc2c(F)c(F)c(F)c(F)c12,.
COc1ccc(-c2cnc(SCC(=O)Nc3ccc4c(c3)OCO4)n2Cc2ccco2)cc1,.
COc1ccc(OC)c(C2C3CN(C(C)C)CC=C3C(C#N)=C(N)C2(C#N)C#N)c1 (configuration not stated),479
Cc1cc(/C=C2/C(=O)N(C)C(=S)N2C)ccc1N1CCCC1,376.2
O=C(CSc1nc2ccccc2[nH]1)Nc1nc(-c2ccc(Br)cc2)cs1,.
SMILES,Insulin prom act
CN(C)S(=O)(=O)Nc1ccccc1C(N)=O,.
CSc1nc(C)cc(/C=C\c2ccccc2)c1C#N,.
COc1cc(C2NC(=O)NC(C)=C2C(=O)OC(C)C)ccc1OC(=O)c1ccco1 (configuration not stated),.
Cc1[nH]c2ccc(F)cc2c1CCN(Cc1ccco1)C(=S)NC(C)(C)C,347.1
COc1ccc(CCC(=O)Nc2c(C)n(C)n(-c3ccccc3)c2=O)cc1,.
COC(=O)c1[nH]c2cc(C)ccc2c1NC(=O)CN1CCCc2ccccc21,190.9
COc1cc2[nH]c(=O)n(CCCCCC(=O)NCCc3c[nH]c4ccccc34)c(=O)c2cc1OC,.
C/C=C/C=N/NC(=O)CN(c1ccc(Br)cc1)S(=O)(=O)c1ccccc1,.

# Screening results deposited in PubChem by Columbia University Molecular Screening Center.
